Results reported in ChEMBL document CHEMBL3108759, “Scaffold ranking and positional scanning utilized in the discovery of nAChR-selective compounds suitable for optimization studies” (J Med Chem, 2013).
The source made the active and inactive calls. The calls are words filed in the database; no cut-off is given here.

Assays:
HEK293 = assay: Selectivity ratio for rat alpha3beta4 nAChR transfected in HEK293 cells to rat alpha4beta2 nAChR transfected in HEK293 cells; type: cell-based
[1] = target: T1, Neuronal acetylcholine receptor; alpha4/beta2 (Rattus norvegicus, UniProt P09483+P12390); assay: Antagonist activity at rat alpha4beta2 nAChR transfected in HEK293 cells after 10 mins by fluorescence assay in presence of nicotine; type: cell-based
Method in brief: (§1)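 Transfected HEK cells were seeded at 4000/well the day before and loaded with blue membrane-potential dye in HBSS/20 mM HEPES pH 7.4 at 37 °C for 20 min. […] Fluorescence (ex 530, em 550–580) was recorded every 3 s for 120 s on a FlexStation.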

[2] = target: T1, Neuronal acetylcholine receptor; alpha4/beta2; assay: Displacement of [3H]epibatidine from rat alpha4beta2 nAChR transfected in HEK293 cells after 2 hrs by beta-plate counting analysis; type: cell-based
Method in brief: (§2)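 Cell lines KXα3β4R2 and KXα4β2R2 (rat receptors) were used. Membranes were prepared by homogenizing cells in 50 mM Tris pH 7.4 and centrifuging twice at 20000g. They were incubated 2 h at room temperature with 0.3 nM [3H]epibatidine plus test sample, then filtered on PEI-soaked glass fiber and counted. Nonspecific binding was defined by 1 µM AT-1001 or 0.1 µM epibatidine. Ki was obtained by Cheng–Prusoff; runs were in triplicate, at least twice.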

[3] = target: Neuronal acetylcholine receptor; alpha3/beta4 (Rattus norvegicus, UniProt P04757+P12392); assay: Displacement of [3H]epibatidine from rat alpha3beta4 nAChR transfected in HEK293 cells after 2 hrs by beta-plate counting analysis; type: cell-based; method in brief: as §2
Rattus norvegicus = organism: Rattus norvegicus; assay: Selectivity ratio of Ki for rat alpha3beta4 nAChR to Ki for rat alpha4beta2 nAChR
Method in brief: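 Selectivity was calculated from [3H]epibatidine-binding Ki values as (Ki α3β4 − Ki α4β2)/Ki α4β2.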

[4] = target: T2, Neuronal acetylcholine receptor; alpha4/beta2 (Rattus norvegicus) (UniProt P09483+P12390); assay: Noncompetitive inhibition of nicotine-induced rat alpha4beta2 nAChR transfected in HEK293 cells assessed as stimulation of membrane potential at 3 uM after 10 mins by fluorescence assay; type: cell-based; set-up: scale not given: the % may be the effect or the level left; method in brief: as §1
[5] = target: T2, Neuronal acetylcholine receptor; alpha4/beta2 (Rattus norvegicus); assay: Noncompetitive inhibition of nicotine-induced rat alpha4beta2 nAChR transfected in HEK293 cells assessed as stimulation of membrane potential at 1 uM after 10 mins by fluorescence assay; type: cell-based; set-up: scale not given: the % may be the effect or the level left; method in brief: as §1
[6] = target: T2, Neuronal acetylcholine receptor; alpha4/beta2 (Rattus norvegicus); assay: Inverse agonist activity at nicotine-induced rat alpha4beta2 nAChR activation transfected in HEK293 cells; type: cell-based
[7] = target: T2, Neuronal acetylcholine receptor; alpha4/beta2 (Rattus norvegicus); assay: Noncompetitive inhibition of nicotine-induced rat alpha4beta2 nAChR transfected in HEK293 cells assessed as stimulation of membrane potential after 10 mins by fluorescence assay; type: cell-based; method in brief: as §1
[8] = target: T2, Neuronal acetylcholine receptor; alpha4/beta2 (Rattus norvegicus); assay: Noncompetitive inhibition of nicotine-induced rat alpha4beta2 nAChR transfected in HEK293 cells assessed as stimulation of membrane potential at 0.3 uM after 10 mins by fluorescence assay; type: cell-based; set-up: scale not given: the % may be the effect or the level left; method in brief: as §1
[9] = target: T3, Neuronal acetylcholine receptor; alpha3/beta4 (Rattus norvegicus) (UniProt P04757+P12392); assay: Antagonist activity at rat alpha3beta4 nAChR transfected in HEK293 cells assessed as inhibition of nicotine-induced membrane potential stimulation at 10 uM after 10 mins by fluorescence assay; type: cell-based; method in brief: as §1
[10] = target: T2, Neuronal acetylcholine receptor; alpha4/beta2 (Rattus norvegicus); assay: Agonist activity at rat alpha4beta2 nAChR transfected in HEK293 cells assessed as change in membrane potential measured every 3 secs for 120 secs by fluorescence assay; type: cell-based
Method in brief: (§3)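 Membrane potential read with blue potentiometric dye on a FlexStation. Transfected HEK cells were seeded at 4000/well one day ahead, washed, then loaded with dye in HBSS containing 20 mM HEPES, pH 7.4, for 30 min at 37 °C. Compound was then dispensed automatically and fluorescence (ex 530, em 550–580) recorded every 3 s for 120 s.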

[11] = target: T3, Neuronal acetylcholine receptor; alpha3/beta4 (Rattus norvegicus); assay: Agonist activity at rat alpha3beta4 nAChR transfected in HEK293 cells assessed as change in membrane potential measured every 3 secs for 120 secs by fluorescence assay; type: cell-based; method in brief: as §3
[12] = target: Nicotinic acetylcholine receptor alpha3/beta4/alpha5 (Homo sapiens, UniProt P30532+P30926+P32297); assay: Binding affinity to alpha3beta4alpha5 nAChR (unknown origin); type: protein-complex assay
Chain of Nicotinic acetylcholine receptor alpha3/beta4/alpha5 (P30926 whole entry): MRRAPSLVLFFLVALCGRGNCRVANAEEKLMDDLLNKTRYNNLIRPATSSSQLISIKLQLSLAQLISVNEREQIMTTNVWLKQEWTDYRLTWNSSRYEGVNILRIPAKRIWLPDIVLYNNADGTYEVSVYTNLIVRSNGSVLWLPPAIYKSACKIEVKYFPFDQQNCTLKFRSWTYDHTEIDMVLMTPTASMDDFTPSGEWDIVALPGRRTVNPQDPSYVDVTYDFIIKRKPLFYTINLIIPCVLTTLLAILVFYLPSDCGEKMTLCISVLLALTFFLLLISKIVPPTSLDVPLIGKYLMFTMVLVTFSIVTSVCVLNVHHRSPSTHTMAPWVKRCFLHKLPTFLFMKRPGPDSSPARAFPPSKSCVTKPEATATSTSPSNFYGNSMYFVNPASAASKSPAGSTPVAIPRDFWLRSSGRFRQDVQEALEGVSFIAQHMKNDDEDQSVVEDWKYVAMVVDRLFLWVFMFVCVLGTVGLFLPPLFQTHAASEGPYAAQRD
Chain of Nicotinic acetylcholine receptor alpha3/beta4/alpha5 (P32297 whole entry): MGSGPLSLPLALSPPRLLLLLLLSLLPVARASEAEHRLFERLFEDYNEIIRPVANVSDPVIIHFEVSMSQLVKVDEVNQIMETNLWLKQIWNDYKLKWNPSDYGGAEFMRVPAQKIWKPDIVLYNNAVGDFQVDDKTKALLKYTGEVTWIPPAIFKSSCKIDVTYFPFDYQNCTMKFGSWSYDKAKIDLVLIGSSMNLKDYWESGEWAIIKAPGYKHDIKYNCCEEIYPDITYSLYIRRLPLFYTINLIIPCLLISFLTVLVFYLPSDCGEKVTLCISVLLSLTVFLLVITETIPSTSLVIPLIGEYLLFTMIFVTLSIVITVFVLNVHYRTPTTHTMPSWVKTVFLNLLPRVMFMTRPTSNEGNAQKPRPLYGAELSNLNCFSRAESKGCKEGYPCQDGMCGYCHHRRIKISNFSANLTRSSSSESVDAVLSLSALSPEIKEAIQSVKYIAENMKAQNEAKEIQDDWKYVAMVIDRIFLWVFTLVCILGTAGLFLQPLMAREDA
Chain of Nicotinic acetylcholine receptor alpha3/beta4/alpha5 (P30532 whole entry): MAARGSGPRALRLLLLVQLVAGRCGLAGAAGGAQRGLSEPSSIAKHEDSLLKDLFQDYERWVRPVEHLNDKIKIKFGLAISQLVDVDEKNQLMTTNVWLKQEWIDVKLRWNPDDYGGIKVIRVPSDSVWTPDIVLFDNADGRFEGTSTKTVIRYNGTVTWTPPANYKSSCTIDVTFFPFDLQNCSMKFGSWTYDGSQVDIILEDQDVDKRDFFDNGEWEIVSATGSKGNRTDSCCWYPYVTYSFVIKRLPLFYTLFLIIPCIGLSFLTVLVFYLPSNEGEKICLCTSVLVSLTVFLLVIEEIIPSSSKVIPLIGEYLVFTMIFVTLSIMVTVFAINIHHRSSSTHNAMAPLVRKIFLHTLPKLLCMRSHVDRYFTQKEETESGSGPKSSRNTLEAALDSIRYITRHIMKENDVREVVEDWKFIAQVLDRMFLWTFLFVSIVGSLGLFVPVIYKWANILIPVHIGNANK

Chain of Neuronal acetylcholine receptor; alpha3/beta4 (P04757 whole entry): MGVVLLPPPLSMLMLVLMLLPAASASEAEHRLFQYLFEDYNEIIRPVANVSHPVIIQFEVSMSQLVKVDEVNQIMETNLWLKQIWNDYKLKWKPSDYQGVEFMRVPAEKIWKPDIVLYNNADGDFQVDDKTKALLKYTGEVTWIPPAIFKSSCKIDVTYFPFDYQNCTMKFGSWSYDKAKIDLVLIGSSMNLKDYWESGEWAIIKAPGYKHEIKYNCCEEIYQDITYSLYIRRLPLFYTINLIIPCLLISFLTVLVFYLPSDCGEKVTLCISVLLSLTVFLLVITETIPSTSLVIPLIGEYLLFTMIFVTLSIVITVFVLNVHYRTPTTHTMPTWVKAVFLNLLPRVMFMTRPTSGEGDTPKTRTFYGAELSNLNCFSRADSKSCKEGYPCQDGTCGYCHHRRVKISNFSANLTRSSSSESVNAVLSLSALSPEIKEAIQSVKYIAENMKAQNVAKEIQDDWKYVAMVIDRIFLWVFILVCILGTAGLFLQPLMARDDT
Chain of Neuronal acetylcholine receptor; alpha3/beta4 (P12392 whole entry): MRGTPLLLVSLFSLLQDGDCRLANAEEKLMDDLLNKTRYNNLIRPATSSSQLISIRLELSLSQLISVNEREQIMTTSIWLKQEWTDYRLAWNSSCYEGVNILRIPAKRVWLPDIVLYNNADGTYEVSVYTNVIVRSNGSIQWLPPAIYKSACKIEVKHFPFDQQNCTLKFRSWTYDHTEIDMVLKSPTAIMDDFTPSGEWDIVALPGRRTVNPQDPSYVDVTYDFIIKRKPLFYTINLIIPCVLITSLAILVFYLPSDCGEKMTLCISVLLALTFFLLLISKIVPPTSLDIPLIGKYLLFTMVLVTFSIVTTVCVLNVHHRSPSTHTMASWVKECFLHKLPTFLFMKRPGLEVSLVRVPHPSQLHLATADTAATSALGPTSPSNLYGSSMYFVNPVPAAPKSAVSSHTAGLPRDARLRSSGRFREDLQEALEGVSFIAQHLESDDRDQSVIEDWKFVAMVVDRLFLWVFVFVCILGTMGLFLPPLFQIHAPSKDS
T1 sequence (P09483 whole entry): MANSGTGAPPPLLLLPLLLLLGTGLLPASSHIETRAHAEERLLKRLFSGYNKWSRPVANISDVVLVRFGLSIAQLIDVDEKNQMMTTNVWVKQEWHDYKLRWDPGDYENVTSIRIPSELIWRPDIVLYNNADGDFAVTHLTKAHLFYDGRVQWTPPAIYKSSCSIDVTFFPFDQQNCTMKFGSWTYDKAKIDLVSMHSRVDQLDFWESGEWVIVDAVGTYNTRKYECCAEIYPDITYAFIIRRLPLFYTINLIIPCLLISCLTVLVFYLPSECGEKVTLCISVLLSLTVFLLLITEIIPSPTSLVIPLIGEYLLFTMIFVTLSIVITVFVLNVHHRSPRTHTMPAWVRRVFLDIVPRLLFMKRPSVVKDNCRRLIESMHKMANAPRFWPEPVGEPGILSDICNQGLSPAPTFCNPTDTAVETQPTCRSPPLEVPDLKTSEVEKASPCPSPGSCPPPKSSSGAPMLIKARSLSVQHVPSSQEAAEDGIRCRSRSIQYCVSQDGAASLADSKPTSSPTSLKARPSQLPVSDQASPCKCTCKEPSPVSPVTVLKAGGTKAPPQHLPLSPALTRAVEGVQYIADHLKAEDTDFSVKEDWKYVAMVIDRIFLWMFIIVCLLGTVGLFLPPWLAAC
T1 sequence (P12390 whole entry): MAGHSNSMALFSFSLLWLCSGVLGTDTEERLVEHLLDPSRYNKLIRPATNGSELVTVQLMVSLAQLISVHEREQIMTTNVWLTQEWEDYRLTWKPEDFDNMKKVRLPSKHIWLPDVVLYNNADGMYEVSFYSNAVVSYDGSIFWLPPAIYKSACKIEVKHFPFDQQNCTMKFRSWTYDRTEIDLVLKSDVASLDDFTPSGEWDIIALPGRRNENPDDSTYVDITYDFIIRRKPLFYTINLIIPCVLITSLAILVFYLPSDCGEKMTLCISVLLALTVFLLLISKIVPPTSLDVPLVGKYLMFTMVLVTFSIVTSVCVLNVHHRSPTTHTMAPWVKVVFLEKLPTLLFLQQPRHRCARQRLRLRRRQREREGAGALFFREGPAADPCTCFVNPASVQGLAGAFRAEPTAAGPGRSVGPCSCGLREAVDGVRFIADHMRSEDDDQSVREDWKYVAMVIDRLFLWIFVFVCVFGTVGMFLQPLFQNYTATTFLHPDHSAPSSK

SMILES | Selectivity ratio (HEK293) | Ki [2] [µM] | Ki [3] [µM] | other results
CCCCCCCN1C(=N)NC[C@@H]1CCCCN1C[C@@H](CC2CCCCC2)N(CCc2cccc(Br)c2)C1=N | 7.2 | – | – | –
CC(C)(C)C1CCC(CN2C(=N)N(CCCC[C@H]3CN=C(N)N3CCc3cccnc3)C[C@@H]2CC2CCCCC2)CC1 (some centres not stated) | – | 0.611 | 78.1 | IC50 [1]: 3.4 µM
CC(C)(C)C1CCC(CN2C(=N)N(CCCC[C@H]3CNC(=N)N3CCc3cccc(F)c3)C[C@H]2CC2CCCCC2)CC1 (some centres not stated) | 25.9 | – | – | Ratio Ki (Rattus norvegicus): 24
N=C1NC[C@H](CCCCN2C[C@@H](Cc3ccc4ccccc4c3)N(CCc3cccc(Br)c3)C2=N)N1CCc1ccc(Cl)c(Cl)c1 | 0.6 | – | – | –
CCCCCCCN1C(N)=NC[C@@H]1CCCCN1C[C@@H](CC2CCCCC2)N(CCc2cccc(Br)c2)C1=N | – | 2.8 | 23.4 | –
N=C1N(CCCC[C@H]2CN=C(N)N2CCc2cccc(F)c2)C[C@@H](Cc2ccccc2)N1CCc1cccc(Br)c1 | – | 1.8 | 20.4 | –
CCCCCCCN1C(=N)NC[C@@H]1CCCCN1C[C@@H](CC2CCCCC2)N(CC2CCC(C(C)(C)C)CC2)C1=N (some centres not stated) | 13.2 | – | – | –
CC(C)(C)C1CCC(CN2C(=N)N(CCCC[C@H]3CNC(=N)N3CCc3cccnc3)C[C@H]2Cc2ccccc2)CC1 (some centres not stated) | 20 | 0.118 | 56.5 | Activity [4]: 0%; Activity [5]: 38%; Ratio Ki (Rattus norvegicus): 478; Activity [6]: Active; inhibition [7]: Dose-dependent effect; Activity [8]: 83%; inhibition [9]: 50%; Activity [10]: inactive; Activity [11]: inactive; Ki [12]: 9.06 µM; IC50 [1]: 0.514 µM
N=C1NC[C@H](CCCCN2C[C@@H](CC3CCCCC3)N(CCc3cccc(Br)c3)C2=N)N1CCc1cccc(F)c1 | 4.8 | – | – | –
CC(C)(C)C1CCC(CN2C(=N)N(CCCC[C@H]3CNC(=N)N3CCc3cccnc3)C[C@@H]2CC2CCCCC2)CC1 (some centres not stated) | – | – | – | Ratio Ki (Rattus norvegicus): 128
N=C1N(CCCC[C@H]2CN=C(N)N2CCc2ccc(Cl)c(Cl)c2)C[C@@H](Cc2ccc3ccccc3c2)N1CCc1ccc(Br)cc1 | – | 2.5 | 4 | –
N=C1N(CCCC[C@H]2CN=C(N)N2CCc2ccc(Cl)c(Cl)c2)C[C@H](Cc2ccc3ccccc3c2)N1CCc1ccc(Cl)c(Cl)c1 | – | 183 | 100 | –
CC(C)CCCN1C(=N)NC[C@@H]1CCCCN1C[C@@H](Cc2ccccc2)N(CCc2cccc(Br)c2)C1=N | 17.5 | 2.6 | 47.8 | –
CC(C)(C)C1CCC(CN2C(=N)N(CCCC[C@H]3CNC(=N)N3CCc3cccnc3)C[C@@H]2Cc2ccccc2)CC1 (some centres not stated) | – | – | – | Ratio Ki (Rattus norvegicus): 74
CC(C)(C)C1CCC(CN2C(=N)N(CCCC[C@H]3CNC(=N)N3CCc3cccc(F)c3)C[C@H]2Cc2ccccc2)CC1 (some centres not stated) | 19 | 1.59 | 61.7 | Ratio Ki (Rattus norvegicus): 39; IC50 [1]: 26.3 µM
N=C1N(CCCC[C@H]2CN=C(N)N2CCc2ccc(Cl)c(Cl)c2)C[C@H](Cc2ccc3ccccc3c2)N1CCc1cccc(Br)c1 | – | 43.4 | 76 | –
CC(C)CCCN1C(=N)NC[C@@H]1CCCCN1C[C@@H](CC2CCCCC2)N(CCc2cccc(Br)c2)C1=N | 10.2 | – | – | –
CC(C)(C)C1CCC(CN2C(=N)N(CCCC[C@H]3CN=C(N)N3CCc3cccnc3)C[C@H]2CC2CCCCC2)CC1 (some centres not stated) | – | 0.34 | 59.7 | IC50 [1]: 2.83 µM
CCCCCCCN1C(N)=NC[C@@H]1CCCCN1C[C@@H](Cc2ccccc2)N(CC2CCC(C(C)(C)C)CC2)C1=N (some centres not stated) | – | 2.7 | 54.4 | –
CC(C)(C)C1CCC(CN2CCN(CCCC[C@H]3CN=C(N)N3CCc3cccnc3)C2=N)CC1 (some centres not stated) | – | 0.433 | 27.6 | IC50 [1]: 2.82 µM
CC(C)CCCN1C(=N)NC[C@@H]1CCCCN1C[C@@H](Cc2ccccc2)N(CC2CCC(C(C)(C)C)CC2)C1=N (some centres not stated) | 28.5 | – | – | –
CC(C)(C)C1CCC(CN2C(=N)N(CCCC[C@@H]3CNC(=N)N3CCc3cccnc3)C[C@H]2CC2CCCCC2)CC1 (some centres not stated) | – | 0.257 | 33.4 | Ratio Ki (Rattus norvegicus): 130; IC50 [1]: 1.69 µM
CC(C)(C)C1CCC(CN2C(=N)N(CCCC[C@H]3CNC(=N)N3CCc3cccnc3)C[C@H]2CC2CCCCC2)CC1 (some centres not stated) | – | – | – | Ratio Ki (Rattus norvegicus): 176

SMILES | Selectivity ratio (HEK293) | Ki [2] [µM] | Ki [3] [µM] | other results
CC(C)CCCN1C(=N)NC[C@@H]1CCCCN1C[C@@H](CC2CCCCC2)N(CC2CCC(C(C)(C)C)CC2)C1=N (some centres not stated) | 21.2 | – | – | –
CO[C@H]1CC=C2CCN3CCC4=C(CC(=O)OC4)[C@]23C1 | – | 0.485 | > 10 | IC50 [1]: 0.624 µM
N=C1NC[C@H](CCCCN2C[C@H](Cc3ccc4ccccc4c3)N(CCc3ccc(Br)cc3)C2=N)N1CCc1ccc(Cl)c(Cl)c1 | -0.1 | – | – | –
CC(C)CCCN1C(N)=NC[C@@H]1CCCCN1C[C@@H](CC2CCCCC2)N(CCc2cccc(Br)c2)C1=N | – | 3.3 | 37.3 | –
N=C1NC[C@H](CCCCN2C[C@@H](Cc3ccc4ccccc4c3)N(CCc3ccc(Cl)c(Cl)c3)C2=N)N1CCc1ccc(Cl)c(Cl)c1 | 6.3 | – | – | –
CCCCCCCN1C(=N)NC[C@@H]1CCCCN1C[C@@H](Cc2ccccc2)N(CCc2cccc(Br)c2)C1=N | 4.8 | 2.5 | 14.4 | –
N=C1N(CCCC[C@H]2CN=C(N)N2CCc2ccc(Cl)c(Cl)c2)C[C@@H](Cc2ccc3ccccc3c2)N1CCc1ccc(Cl)c(Cl)c1 | – | 47.5 | 347 | –
N=C1N(CCCC[C@H]2CN=C(N)N2CCc2ccc(Cl)c(Cl)c2)C[C@H](Cc2ccc3ccccc3c2)N1CCc1ccc(Br)cc1 | – | 3.1 | 2.7 | –
CC(C)CCCN1C(N)=NC[C@@H]1CCCCN1C[C@@H](Cc2ccccc2)N(CC2CCC(C(C)(C)C)CC2)C1=N (some centres not stated) | – | 2.3 | 68.4 | –
N=C1NC[C@H](CCCCN2C[C@@H](Cc3ccccc3)N(CCc3cccc(Br)c3)C2=N)N1CCc1cccc(F)c1 | 10.1 | – | – | –
CCCCCCCN1C(=N)NC[C@@H]1CCCCN1C[C@@H](Cc2ccccc2)N(CC2CCC(C(C)(C)C)CC2)C1=N (some centres not stated) | 19.3 | – | – | –
CC(C)(C)C1CCC(CN2C(=N)N(CCCC[C@H]3CN=C(N)N3CCc3cccnc3)C[C@@H]2Cc2ccccc2)CC1 (some centres not stated) | – | 0.323 | 23.8 | IC50 [1]: 1.47 µM
CCCCCCCN1C(N)=NC[C@@H]1CCCCN1C[C@@H](CC2CCCCC2)N(CC2CCC(C(C)(C)C)CC2)C1=N (some centres not stated) | – | 3.9 | 55.1 | –
N=C1N(CCCC[C@H]2CN=C(N)N2CCc2cccc(F)c2)C[C@@H](CC2CCCCC2)N1CCc1cccc(Br)c1 | – | 3.5 | 20.1 | –
N=C1NC[C@H](CCCCN2C[C@@H](Cc3ccc4ccccc4c3)N(CCc3ccc(Br)cc3)C2=N)N1CCc1ccc(Cl)c(Cl)c1 | 0.6 | – | – | –
CC(C)(C)C1CCC(CN2CCN(CCCC[C@H]3CNC(=N)N3CCc3cccnc3)C2=N)CC1 (some centres not stated) | – | – | – | Ratio Ki (Rattus norvegicus): 64
N=C1N(CCCC[C@H]2CN=C(N)N2CCc2ccc(Cl)c(Cl)c2)C[C@@H](Cc2ccc3ccccc3c2)N1CCc1cccc(Br)c1 | – | 1.9 | 3 | –
CC(C)CCCN1C(N)=NC[C@@H]1CCCCN1C[C@@H](CC2CCCCC2)N(CC2CCC(C(C)(C)C)CC2)C1=N (some centres not stated) | – | 3.5 | 78.4 | –
CC(C)(C)C1CCC(CN2C(=N)N(CCCC[C@@H]3CNC(=N)N3CCc3cccnc3)C[C@H]2Cc2ccccc2)CC1 (some centres not stated) | – | 0.307 | 63.3 | Ratio Ki (Rattus norvegicus): 206; IC50 [1]: 3.02 µM
CC(C)(C)C1CCC(CN2CCN(CCCC[C@@H]3CNC(=N)N3CCc3cccnc3)C2=N)CC1 (some centres not stated) | – | 2.22 | 51.9 | Ratio Ki (Rattus norvegicus): 23; IC50 [1]: 2.95 µM
CC(C)(C)C1CCC(CN2C(=N)N(CCCC[C@H]3CN=C(N)N3CCc3cccc(F)c3)C[C@H]2CC2CCCCC2)CC1 (some centres not stated) | – | 3.73 | 88.9 | IC50 [1]: 5.32 µM
N=C1NC[C@H](CCCCN2C[C@H](Cc3ccc4ccccc4c3)N(CCc3cccc(Br)c3)C2=N)N1CCc1ccc(Cl)c(Cl)c1 | 0.8 | – | – | –
